Measured values as given in ChEMBL document CHEMBL2417552, “Screen of pseudopeptidic inhibitors of human sirtuins 1-3: two lead compounds with antiproliferative effects in cancer cells” (J Med Chem, 2013).
Active and inactive are the calls of the source. The calls are words filed in the database; no cut-off is given here.

How the values were obtained:
A549 [1] = assay: Cytotoxicity against human A549 cells assessed as cell death at 100 uM after 18 hrs by propidium iodide staining-based FACS flow cytometric analysis; assay type: functional
A549 [2] = assay: Cell cycle arrest in human A549 cells assessed as accumulation at S phase at 100 uM after 18 hrs by propidium iodide staining-based FACS flow cytometric analysis (reference value: 17.8%); assay type: functional
A549 [3] = assay: Cell cycle arrest in human A549 cells assessed as accumulation at G1 phase at 100 uM after 18 hrs by propidium iodide staining-based FACS flow cytometric analysis (reference value: 62.3%); assay type: functional
[4] = molecular target: T1, NAD-dependent protein deacetylase sirtuin-1 (Homo sapiens) (UniProt Q96EB6); assay: Inhibition of SIRT1 in etoposide-induced human MCF7 cells assessed as increase in p53 acetylation at Lys382 at 50 uM after 5 hrs by Western blotting analysis; assay type: cell-based
T1 sequence (whole entry): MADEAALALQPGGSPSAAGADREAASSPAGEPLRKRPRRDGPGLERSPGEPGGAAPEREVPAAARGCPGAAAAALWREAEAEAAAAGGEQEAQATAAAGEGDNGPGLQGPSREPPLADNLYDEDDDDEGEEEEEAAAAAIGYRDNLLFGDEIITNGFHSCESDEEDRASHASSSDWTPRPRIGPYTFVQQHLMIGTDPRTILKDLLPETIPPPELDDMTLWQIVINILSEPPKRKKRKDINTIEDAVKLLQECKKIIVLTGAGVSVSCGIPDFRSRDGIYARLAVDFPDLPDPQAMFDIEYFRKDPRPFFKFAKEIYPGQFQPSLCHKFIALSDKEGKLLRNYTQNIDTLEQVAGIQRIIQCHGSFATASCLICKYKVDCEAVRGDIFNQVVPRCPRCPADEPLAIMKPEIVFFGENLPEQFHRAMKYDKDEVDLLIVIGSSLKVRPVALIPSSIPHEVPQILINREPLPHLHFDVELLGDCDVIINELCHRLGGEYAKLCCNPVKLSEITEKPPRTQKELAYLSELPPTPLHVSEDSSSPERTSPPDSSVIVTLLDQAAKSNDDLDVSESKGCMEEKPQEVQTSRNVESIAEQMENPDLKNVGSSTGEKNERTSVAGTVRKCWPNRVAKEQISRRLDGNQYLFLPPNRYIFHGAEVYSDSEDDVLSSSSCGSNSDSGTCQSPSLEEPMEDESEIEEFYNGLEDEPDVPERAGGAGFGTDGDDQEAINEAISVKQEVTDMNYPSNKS
Method in brief: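 MCF-7 cells seeded 24 h ahead, then given 50 μM compound and 100 μM etoposide together for 5 h before harvest. Acetylated p53 detected by Western blot; run once per compound.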

[5] = molecular target: T2, NAD-dependent protein deacetylase sirtuin-2 (Homo sapiens) (UniProt Q8IXJ6); assay: Inhibition of human recombinant GST-tagged SIRT2 using KI179 as substrate at 50 uM preincubated for 5 mins followed by enzyme addition measured after 1 hr by fluorescence assay relative to control
T2 sequence (whole entry): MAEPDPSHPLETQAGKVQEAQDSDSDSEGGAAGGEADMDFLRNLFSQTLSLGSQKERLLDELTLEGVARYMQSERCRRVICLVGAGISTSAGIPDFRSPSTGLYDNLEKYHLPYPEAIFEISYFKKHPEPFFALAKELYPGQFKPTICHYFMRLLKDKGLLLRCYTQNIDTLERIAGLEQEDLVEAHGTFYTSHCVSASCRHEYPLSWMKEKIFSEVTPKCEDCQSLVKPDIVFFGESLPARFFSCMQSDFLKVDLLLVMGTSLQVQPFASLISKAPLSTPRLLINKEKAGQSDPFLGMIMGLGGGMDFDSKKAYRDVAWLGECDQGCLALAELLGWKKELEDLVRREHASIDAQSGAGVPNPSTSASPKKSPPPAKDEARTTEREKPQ
Method in brief: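 Recombinant GST-SIRT2, Fluor de Lys assay in SIRT assay buffer. Acetylated peptide KI179 at 0.7 Km (Km 198 µM) and NAD+ at 0.9 Km (reported Km 547 µM). Buffer, substrate, NAD+ and compound in DMSO preincubated 5 min at room temperature. Enzyme added to start; 1 h at 37 °C. Developer with 2 mM nicotinamide added; 45 min at 37 °C; fluorescence read. Mean ± SD, ≥3 experiments.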

[6] = molecular target: T3, NAD-dependent protein deacetylase sirtuin-3, mitochondrial (Homo sapiens) (UniProt Q9NTG7); details: at 50 µM;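 further: recombinant His-tagged human SIRT3 with KI179 substrate, fluorescence read after 1 h, inhibition expressed relative to control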
T3 sequence (whole entry): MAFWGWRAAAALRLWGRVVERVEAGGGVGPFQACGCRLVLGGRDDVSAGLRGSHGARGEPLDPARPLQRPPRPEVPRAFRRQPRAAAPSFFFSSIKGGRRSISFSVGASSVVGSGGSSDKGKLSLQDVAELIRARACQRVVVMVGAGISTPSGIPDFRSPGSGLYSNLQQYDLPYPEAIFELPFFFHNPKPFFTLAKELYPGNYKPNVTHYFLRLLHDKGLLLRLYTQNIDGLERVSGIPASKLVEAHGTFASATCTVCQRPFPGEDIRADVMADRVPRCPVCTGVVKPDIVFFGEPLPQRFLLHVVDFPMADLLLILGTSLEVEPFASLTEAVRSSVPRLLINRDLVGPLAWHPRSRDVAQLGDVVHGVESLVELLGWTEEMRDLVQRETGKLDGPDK

inhibition [4]: Active
inhibition [5]: 97%
inhibition [6]: 82%
Compound: COc1ccc(C(=O)CNC(=O)[C@H](CCCCNC(C)=S)NC(=O)OCc2ccccc2)cc1
Activity (A549 [1]): inactive
Activity (A549 [2]): 7.7%
Activity (A549 [3]): 82.2%
